Assay [1] can be described thus: Antiproliferative activity against human WM164 cells after 48 hrs by sulforhodamine B assay. It is filed as functional, cell-based. The note with it: WM164, 48 h. (In general: The SRB assay estimates cell density from bound dye.)
For the next assay, the system named is PPC-1. The assay is described as follows: Antiproliferative activity against human PPC1 cells after 96 hrs by sulforhodamine B assay. It is filed as functional, cell-based. The note with it: PPC-1, 96 h.
The next assay is filed under the species Bos taurus. The assay is described as follows: Inhibition of bovine brain tubulin polymerization after 15 mins by spectrophotometric analysis. In outline:
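Bovine brain tubulin (>97% pure, 0.4 mg per assay) mixed with compound at 5, 10 or 20 µM, with 5% DMSO as vehicle control. Buffer: 80 mM PIPES, 2.0 mM MgCl2, 0.5 mM EGTA, 1 mM GTP, pH 6.9. Polymerization followed at 37 °C as absorbance at 340 nm, read every minute for 15 min.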

The next assay deals with LNCaP. In words: Antiproliferative activity against human LNCAP cells after 96 hrs by sulforhodamine B assay. It is filed as functional, cell-based.
Assay [2] relates to DU-145. The assay is described as follows: Antiproliferative activity against human DU145 cells after 96 hrs by sulforhodamine B assay. Format: functional, cell-based. The note with it: DU-145, 96 h.
A further assay has as its system A-375. In words: Antiproliferative activity against human A375 cells after 48 hrs by sulforhodamine B assay. It is filed as functional, cell-based. The note with it: A-375, 48 h.
For assay [3], the system named is PC-3. In words: Antiproliferative activity against human PC3 cells after 96 hrs by sulforhodamine B assay. Format: functional, cell-based. The note with it: PC-3, 96 h.
For assay [4], the system named is PC-3. In words: Antiproliferative activity against human PC3 cells by sulforhodamine B assay. Format: functional, cell-based. A digest of the protocol:
(§1)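 Prostate cancer cells grown in RPMI 1640 with 10% FBS at 37 °C, 5% CO2. Cells (1000–5000/well, by growth rate) were exposed to a range of concentrations for 96 h, in three to five replicates. Growth was read by SRB: TCA fixation, 0.4% SRB stain, absorbance at 540 nm.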

For assay [5], the system named is DU-145. In words: Antiproliferative activity against human paclitaxel-resistant DU145 cells by sulforhodamine B assay. Format: functional, cell-based. A digest of the protocol:
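Prostate cancer cells grown in RPMI 1640 with 10% FBS at 37 °C, 5% CO2. Seeded at 1000–5000 cells/well depending on growth rate and exposed to a concentration series for 96 h, in three to five replicates. Cells fixed with 10% TCA and stained with 0.4% SRB, absorbance read at 540 nm.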

Assay [6] concerns PC-3. The assay is described as follows: Antiproliferative activity against human paclitaxel-resistant PC3 cells by sulforhodamine B assay. Format: functional, cell-based. A digest of the protocol: as §1

Molecules are shown by their SMILES.

In general, IC50 refers to the midpoint of a concentration-inhibition curve. A low value points to greater potency in that assay. For the molecule `COc1cc(C(=O)c2cc3ccc(F)cc3[nH]2)cc(OC)c1OC`, the IC50 (in [1]; in the assay with PPC-1; in the assay with LNCaP; with DU-145 [2]; in the assay on A-375; in the assay on PC-3 [3]) was above 10 µM in each case. The inhibition entry in the assay listed under Bos taurus is “Dose-dependent effect”.
For `COc1cc(C(=O)c2cc3ccc(C)cc3[nH]2)cc(OC)c1OC`, the 50% inhibitory concentration (IC50) (in assay [1]; in the assay with PPC-1; with LNCaP; in the assay with DU-145 [2]; with A-375; in the assay on PC-3 [3]) was above 10 µM in each case. In the assay filed under Bos taurus, the inhibition result was “Dose-dependent effect”.
For `COc1ccc(S(=O)(=O)n2cc(C(=O)c3ccc(F)cc3)nc2-c2ccc(N(C)C)cc2)cc1`, the IC50 in assay [1] stood at 0.1 µM; with PPC-1, 0.06 µM; in the assay on LNCaP, 0.07 µM; in the assay on DU-145 [2], 0.13 µM; with A-375, 0.1 µM; in the assay with PC-3 [3], 0.04 µM. Further, in the assay listed under Bos taurus, the inhibition result is “Dose-dependent effect”.
Regarding `COc1cc(C(=O)c2cc3cc(Cl)ccc3[nH]2)cc(OC)c1OC`, the IC50 in assay [1] was 2.16 µM; in the assay with PPC-1 it was above 10 µM; in the assay with LNCaP, above 10 µM; in the assay on DU-145 [2], above 10 µM; with A-375, 1.47 µM; in the assay with PC-3 [3], above 10 µM. Further, the inhibition entry in the assay listed under Bos taurus was “Dose-dependent effect”.
With `COc1cc(C(=O)c2nc3ccccc3o2)cc(OC)c1OC`, the IC50 (in assay [1]; with PPC-1; in the assay on LNCaP; in the assay on DU-145 [2]; in the assay on A-375; in the assay with PC-3 [3]) was above 10 µM in each case. Besides, the inhibition entry in the assay filed under Bos taurus is “Dose-dependent effect”.
As to `COc1cc(C(O)(c2nc3ccccc3s2)c2nc3ccccc3s2)cc(OC)c1OC`, the IC50 (in assay [1]; in the assay with PPC-1; in the assay with LNCaP; in the assay on DU-145 [2]; with A-375; in the assay on PC-3 [3]) was above 10 µM in each case. Also, the inhibition entry in the assay filed under Bos taurus is “Dose-dependent effect”.
Regarding `COc1cc(C(=O)c2c[nH]c(-c3ccc4[nH]c(C(=O)c5cc(OC)c(OC)c(OC)c5)cc4c3)n2)cc(OC)c1OC`, the IC50 was determined as 1.7 µM in assay [1]; 4.58 µM with PPC-1; 1.07 µM in the assay with LNCaP; 5.92 µM in the assay on DU-145 [2]; 1.8 µM with A-375; 2.63 µM in the assay on PC-3 [3]. In the assay filed under Bos taurus, the inhibition entry was “Dose-dependent effect”.
Turning to `COc1cc(C(=O)c2nc3ccccc3[nH]2)cc(OC)c1OC`, the IC50 (in assay [1]; with PPC-1; in the assay with LNCaP; with DU-145 [2]; in the assay with A-375; with PC-3 [3]) was above 10 µM throughout. The inhibition entry in the assay filed under Bos taurus was “Dose-dependent effect”.
For the molecule `COc1cc(C(=O)c2cc3cc(F)ccc3[nH]2)cc(OC)c1OC`, the IC50 in assay [1] was 2.26 µM; with PPC-1, 1 µM; in the assay with LNCaP, 8.63 µM; in the assay on DU-145 [2], 3.42 µM; in the assay on A-375, 2.21 µM; in the assay on PC-3 [3], 9.16 µM. The inhibition result in the assay filed under Bos taurus was “Dose-dependent effect”.
As to `COc1cc(C(=O)c2c[nH]c(-c3ccc(Cl)cc3)n2)cc(OC)c1O`, the IC50 came out at 0.5 µM in assay [1]; 0.58 µM with PPC-1; 0.55 µM with LNCaP; 1 µM with DU-145 [2]; 0.68 µM in the assay with A-375; 0.3 µM in the assay on PC-3 [3]. Besides, the inhibition result in the assay listed under Bos taurus was “Dose-dependent effect”.
With `COc1cc(C(=O)c2c[nH]c(-c3ccc(C)cc3)n2)cc(OC)c1O`, the IC50 in assay [1] was determined as 0.12 µM; with PPC-1, 0.11 µM; with LNCaP, 0.13 µM; in the assay with DU-145 [2], 0.17 µM; in the assay with A-375, 0.11 µM; in the assay on PC-3 [3], 0.13 µM. Further, the inhibition result in the assay listed under Bos taurus is “Dose-dependent effect”.
As for `COc1cc(C(=O)c2cc3ccc(F)cc3n2C)cc(OC)c1OC`, the half-maximal inhibitory concentration (IC50) is 7.5 µM in assay [1]; 8.3 µM with PPC-1; 1.05 µM with LNCaP; above 10 µM in the assay on DU-145 [2]; 5.87 µM in the assay with A-375; above 10 µM with PC-3 [3]. In addition, the inhibition result in the assay filed under Bos taurus is “Dose-dependent effect”.
On to `COc1cc(C(=O)c2cc3ccc(F)cc3n2S(=O)(=O)c2ccccc2)cc(OC)c1OC`, for which the IC50 (in assay [1]; in the assay on PPC-1; in the assay with LNCaP; in the assay on DU-145 [2]; with A-375; with PC-3 [3]) was above 10 µM in each case. Moreover, the inhibition entry in the assay listed under Bos taurus was “Dose-dependent effect”.
As for `COc1cc(C(=O)c2cc3ccc(Cl)cc3n2C)cc(OC)c1OC`, the IC50 in assay [1] is 8.08 µM; in the assay on PPC-1, 4.33 µM; in the assay with LNCaP, 1.04 µM; in the assay with DU-145 [2], above 10 µM; in the assay with A-375 it was 6.65 µM; in the assay with PC-3 [3] it was 3.76 µM. For the same molecule, the inhibition entry in the assay listed under Bos taurus was “Dose-dependent effect”.
As to `COc1cc(C(=O)c2nc3ccccc3s2)cc(OC)c1OC`, the IC50 (in assay [1]; in the assay with PPC-1; in the assay with LNCaP; in the assay on DU-145 [2]; with A-375; in the assay with PC-3 [3]) was above 10 µM each time. In the assay listed under Bos taurus, the inhibition result was “Dose-dependent effect”.
In the case of `COc1cc(C(=O)c2cc3ccc(Cl)cc3n2Cc2ccccc2)cc(OC)c1OC`, the IC50 (in [1]; in the assay with PPC-1; in the assay on LNCaP; in the assay with DU-145 [2]; in the assay on A-375; in the assay on PC-3 [3]) was above 10 µM each time. For the same molecule, the inhibition result in the assay listed under Bos taurus is “Dose-dependent effect”.
With `COc1cc(C(=O)c2cc3ccc(Cl)cc3[nH]2)cc(OC)c1OC`, the IC50 (in assay [1]; in the assay with PPC-1; in the assay with LNCaP; with DU-145 [2]; in the assay on A-375; in the assay with PC-3 [3]) was above 10 µM in each case. Also, the inhibition result in the assay listed under Bos taurus is “Dose-dependent effect”.
Consider `COc1cc(C(=O)c2cn(Cc3ccccc3)c(-c3ccc(C)cc3)n2)cc(OC)c1OC`, for which the IC50 is 1.17 µM in [1]; 0.78 µM in the assay with PPC-1; 0.68 µM in the assay with LNCaP; 1.5 µM in the assay on DU-145 [2]; 1.06 µM with A-375; 0.47 µM with PC-3 [3]. Also, the inhibition entry in the assay listed under Bos taurus is “Dose-dependent effect”.
As for `COc1ccc2cc(C(=O)c3cc(OC)c(OC)c(OC)c3)n(S(=O)(=O)c3ccccc3)c2c1`, the IC50 in assay [1] was above 10 µM; in the assay on PPC-1 it was 1.05 µM; with LNCaP it was above 10 µM; with DU-145 [2], above 10 µM; in the assay with A-375, 8.22 µM; with PC-3 [3], 2.66 µM. In addition, in the assay listed under Bos taurus, the inhibition result is “Dose-dependent effect”.
Regarding `COc1ccc2cc(C(=O)c3cc(OC)c(OC)c(OC)c3)[nH]c2c1`, the half-maximal inhibitory concentration (IC50) (in assay [1]; in the assay on PPC-1; with LNCaP; with DU-145 [2]; in the assay with A-375; in the assay on PC-3 [3]) was above 10 µM throughout. In addition, in the assay listed under Bos taurus, the inhibition result was “Dose-dependent effect”.
In the case of `CC(=O)O[C@H]1C(=O)[C@@]2(C)[C@H]([C@H](OC(=O)c3ccccc3)[C@]3(O)C[C@H](OC(=O)[C@H](O)[C@@H](NC(=O)c4ccccc4)c4ccccc4)C(C)=C1C3(C)C)[C@]1(OC(C)=O)CO[C@@H]1C[C@@H]2O` [PACLITAXEL], the half-inhibitory concentration (IC50) in the assay on PC-3 [4] is 0.00043 µM; in the assay with DU-145 [5], above 3 µM; with PC-3 [6], 0.188 µM.
Consider `COc1ccc(-c2nc(C(=O)c3ccc(F)cc3)cn2C)cc1`, for which the IC50 (in assay [1]; in the assay with PPC-1; with LNCaP; in the assay with DU-145 [2]; with A-375; in the assay with PC-3 [3]) was above 10 µM in each case. The inhibition result in the assay filed under Bos taurus is “Dose-dependent effect”.
On to `COc1ccc2[nH]c(C(=O)c3cc(OC)c(OC)c(OC)c3)cc2c1`, for which the IC50 in assay [1] stood at 0.04 µM; in the assay with PPC-1, 0.05 µM; with LNCaP it was 0.05 µM; in the assay with DU-145 [2], 0.08 µM; in the assay with A-375 it was 0.03 µM; with PC-3 [3], 0.04 µM. Besides, the inhibition entry in the assay filed under Bos taurus was “Dose-dependent effect”.
